# Sampled rows, rich in hits. Any-hit rate of the full collection: about 2.7%.
# TPT1 inhibitor – inhibitors of Candida albicans tRNA 2'-phosphotransferase TPT1. AID 1962. 300,000 compounds, 0.81% hits. recombinant caTPT1, FP RNA substrate dephosphorylation. inhibition, % at 5 µM;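 active means inhibition above the mean of all tested compounds plus 3 SD, set per screening campaign, cut at about 24% in these data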;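 further: plate controls were DMSO alone for no effect and ferristatin control at 100 nM for full effect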
# PP1 counter – blocks human PP1-alpha phosphatase, a PP5 counter-screen. purified PP1alpha, OMFP fluorescence. 320,000 compounds, 0.9% hits. AID 2235. P62136. inhibition, % at 6.7 µM;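 active means inhibition above the mean inhibition of all tested compounds plus 3 SD, computed separately for each screening campaign, cut at about 15% in these data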
# CSN inh – CSN deneddylation inhibition | Purified CSN, SCF-Nedd8-OG deneddylation, fluorescence polarization | Q92905 | inhibition, % at 12.5 µM | AID 651999 | 360,000 compounds, 0.38% hits;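 active means pattern-corrected inhibition above about 35%, with an unprinted fluorescence ratio check between 0.5 and 1.5, limit read from the data, passing the limit was not always enough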;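 further: 0% = enzyme with substrate and 100% = substrate without enzyme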
# Target sequence (Q92905 whole entry, looked up, one chain of several): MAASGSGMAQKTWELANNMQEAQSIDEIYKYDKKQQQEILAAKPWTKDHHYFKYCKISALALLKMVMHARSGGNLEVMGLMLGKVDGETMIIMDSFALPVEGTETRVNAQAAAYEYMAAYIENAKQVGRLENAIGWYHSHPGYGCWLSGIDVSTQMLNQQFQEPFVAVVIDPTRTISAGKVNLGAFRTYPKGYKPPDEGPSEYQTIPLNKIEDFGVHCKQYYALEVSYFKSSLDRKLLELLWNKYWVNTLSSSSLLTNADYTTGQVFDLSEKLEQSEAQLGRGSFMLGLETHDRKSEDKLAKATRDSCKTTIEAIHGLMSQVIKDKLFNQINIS
#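 test system = HEK293T-derived human Csn5 enzyme | amount = 0.24 nM Csn5 enzyme, final concentration | medium = Tris/NaCl/DTT buffer, pH 7.5 | schedule = 90 min reaction at room temperature | signal = FP | evaluation = inhibition of Csn5 cleavage, % | compound dosing = single dose of 12.5 µM compound with 0.25% DMSO | probe or stimulus = 10 nM SCFSkp2-Nedd8OG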
# HNF4A DNA FP – change in binding of human HNF4 alpha to DNA. P41235. activity change, % at 10 µM. AID 1224865. 360,000 compounds, 0.3% hits. HNF4a-FITC DNA binding, fluorescence polarization, 1 h; in the data active means activity change above about 30%, passing the limit was not always enough
# Target sequence (P41235 whole entry, looked up): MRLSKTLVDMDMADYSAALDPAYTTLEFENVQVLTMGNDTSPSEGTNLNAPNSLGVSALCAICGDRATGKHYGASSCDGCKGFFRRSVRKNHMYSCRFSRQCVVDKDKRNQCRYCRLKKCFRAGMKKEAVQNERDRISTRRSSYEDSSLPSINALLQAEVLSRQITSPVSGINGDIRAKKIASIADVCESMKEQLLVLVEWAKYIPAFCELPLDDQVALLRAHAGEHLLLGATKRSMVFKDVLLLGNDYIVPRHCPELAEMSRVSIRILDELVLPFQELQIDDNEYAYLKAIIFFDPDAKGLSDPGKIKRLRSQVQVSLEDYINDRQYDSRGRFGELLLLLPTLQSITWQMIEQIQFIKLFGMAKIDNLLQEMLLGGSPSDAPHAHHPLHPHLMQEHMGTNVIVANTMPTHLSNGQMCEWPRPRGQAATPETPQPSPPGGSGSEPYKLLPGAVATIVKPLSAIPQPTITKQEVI
# Rpn11 inh – inhibitors of human proteasome Rpn11; O00487; human 26S proteasome, Ub4-pepOG fluorescence polarization; 20S core pre-blocked with epoxomicin; inhibition, % at 20 µM; 360,000 compounds, 0.59% hits; AID 588493;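 active means inhibition at 20 µM, scaled to each plate's controls, above about 33%, limit read from the data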
# NadD block – blocks S. aureus nicotinate mononucleotide adenylyltransferase | AID 602399 | inhibition, % at 20 µM | 360,000 compounds, 0.78% hits | purified NadD enzyme, colorimetric absorbance read-out; in the data active means inhibition above about 26%
# caTPT1 confirm – confirmation of Candida albicans TPT1 inhibitors; shares compounds with TPT1 inhibitor; recombinant caTPT1, fluorescence polarization, RNase T1 coupled; inhibition, % at 5 µM; 2,400 compounds, 74% hits; AID 2149;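 active means inhibition above the primary screen limit, the mean inhibition of all tested compounds plus 3 SD, cut at about 25% in these data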
# RNase T1 inh – blocks Aspergillus oryzae RNase T1, a TPT1 counter-screen; shares compounds with TPT1 inhibitor; RNase T1 cleavage, fluorescence polarization, 1536-well; inhibition, % at 5 µM; 2,400 compounds, 83% hits; AID 2153;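 active means inhibition above the solvent-only control well mean plus 3 SD, limit set per screening run, cut at about 23% in these data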;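 further: plate controls were DMSO wells with enzyme for no effect and wells without RNase T1 for full effect; inhibitors block cleavage so intact labeled substrate keeps polarization high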
# PP1 confirm – confirmation of human PP1 phosphatase inhibitors; shares compounds with PP1 counter; purified PP1alpha, OMFP substrate fluorescence; inhibition, % at 6.7 µM; 1,900 compounds, 52% hits;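 active means mean PP1 inhibition above a set limit taken from the earlier primary screen, cut at about 15% in these data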
# PP5 counter – inhibits human PP5 phosphatase in PP1 counter-screen | shares compounds with PP1 counter | purified PP5c, OMFP fluorescence | inhibition, % at 6.7 µM | 1,900 compounds, 4% hits | AID 2360;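 active means mean PP5 inhibition over triplicate wells above about 9.5% taken from the earlier PP1 screen, limit read from the data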
# Rpn11 inh conf – Rpn11 inhibition confirmation, single concentration. shares compounds with Rpn11 inh. purified human 26S proteasome, Ub4-pepOG fluorescence polarization; proteasome pretreated with epoxomicin. inhibition, % at 20 µM. 1,900 compounds, 29% hits. AID 602318
# MMP-2 counter-1 – MMP-2 (human) inhibition counter-screen; shares compounds with Rpn11 inh; recombinant MMP-2, FRET peptide cleavage fluorescence; inhibition, % at 20 µM; 1,900 compounds, 4% hits; AID 602330;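 further: human MMP-2 activated beforehand with APMA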
# Thrombin FP – thrombin (bovine) inhibition counter-screen | bovine thrombin cleavage of Ub4-pepOG, fluorescence polarization | shares compounds with Rpn11 inh | inhibition, % at 20 µM | 1,900 compounds, 13% hits;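 active means mean inhibition at least 40% at 20 µM, or signal 3 deviations below plate average, so some actives read negative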;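 further: plate controls were thrombin with DMSO for no effect and buffer wells lacking thrombin for full effect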
# NadD inh conf – NadD (S. aureus) inhibition, single concentration confirmation | shares compounds with NadD block | inhibition, % at 20 µM | purified S. aureus NadD, colorimetric enzyme assay | 2,000 compounds, 13% hits | AID 624309; in the data active means inhibition mostly above about 42%, no sharp cut-off; inactive means mostly below about 42%
# CSN5 deneddyl – Csn5 (human) deneddylation inhibition, single-concentration validation. shares compounds with CSN inh. Csn5 deneddylation of SCF-Nedd8OG, fluorescence polarization, 90 min. inhibition, % at 16.6 µM. 540 compounds, 62% hits; in the data active means inhibition above about 50%;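 further: 0% = DMSO with enzyme and 100% = no enzyme wells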
# MMP-2 counter-2 – blocks human MMP-2 in a CSN deneddylation counter-screen; shares compounds with CSN inh; 540 compounds, 33% hits; recombinant MMP-2, FRET substrate fluorescence, 60 min; AID 720655; inhibition, % at 16.6 µM;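 active means corrected plate-normalized z-score of 5 or more, or -5 or less, or inhibition of 15% or more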;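 further: plate controls were DMSO wells with enzyme for no effect and buffer wells lacking MMP-2 for full effect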
# Thrombin cntr – blocks bovine thrombin in a CSN deneddylation counter-screen | bovine thrombin cleavage of Ub4-pepOG, fluorescence polarization | shares compounds with CSN inh | 540 compounds, 49% hits | inhibition, % at 16.6 µM;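 active means inhibition at or above a set limit, with a fluorescence interference ratio between 0.5 and a set maximum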
# HNF4a DNA conf – change in binding of human HNF4 alpha to DNA, retest. shares compounds with HNF4A DNA FP. HNF4A-FITC DNA binding, fluorescence polarization, 1 h. activity change, % at 12.5 µM. 210 compounds, 99% hits. AID 1224897; call rule not given here
# The depositor's hits bear a star; nt = not tested or not shown. Unless noted, no stated cut-off is given here; in the data, active means inhibition above about 40%; inactive means the rest.
SMILES,TPT1 inhibitor,PP1 counter,CSN inh,HNF4A DNA FP,Rpn11 inh,NadD block,caTPT1 confirm,RNase T1 inh,CSN5 deneddyl,MMP-2 counter-2,Thrombin cntr,others
Cc1cc(C)n2nc(-c3ccsc3-n3c(C)ccc3C)cc2n1,44.6*,7.4,24.9,32.1,nt,38.7*,53.2*,64.0*,nt,nt,nt,NadD inh conf=13.5
COc1cc(/C=C2/C(=O)NN(c3ccc(Cl)cc3)C2=O)cc(Br)c1O,66.8*,1.8,44.9*,-9.7,68.2*,-3.0,112.5*,123.2*,-15.6,7.4,22.8*,Rpn11 inh conf=193.5*;MMP-2 counter-1=35.6;Thrombin FP=79.4*
O=C1CC(=O)N(Cc2ccco2)C(=O)N1,92.4*,58.0*,66.0*,-5.0,161.9*,10.9,47.5*,58.5*,37.8,24.9*,44.0*,PP1 confirm=0.9;PP5 counter=1.2;Rpn11 inh conf=125.4*;MMP-2 counter-1=38.2;Thrombin FP=63.5*
CCN1/C(=C/c2ccc3cccc(C)c3[n+]2CC)Sc2ccccc21,60.4*,4.6,54.1*,107.1*,75.4*,5.2,65.6*,75.6*,22.8,-13.0,20.2,
NC(=O)C1CCN(c2ccc3c(c2)S(=O)(=O)c2ccccc2C3=O)CC1,30.8*,2.4,-2.0,47.2*,nt,0.2,38.2*,47.7*,nt,nt,nt,HNF4a DNA conf=67.0*
CN(CC(=O)NCC(c1ccco1)N1CCCCC1)S(=O)(=O)c1ccc(Cl)cc1 (centres undefined),1.9,0.5,4.6,2.2,-9.3,-1.1,nt,nt,nt,nt,nt,
CCN(CC(=O)Nc1ccccc1OC)C(=O)CN1C(=O)NC(C)(c2ccc3ccccc3c2)C1=O (centres undefined),nt,nt,3.0,-2.3,11.0,0.4,nt,nt,nt,nt,nt,
COc1cc(CN2C[C@@H](CO)O[C@@H](n3cnc4c(N(C)C(C)C)ncnc43)C2)cc(OC)c1OC,nt,nt,2.2,3.8,0.8,5.5,nt,nt,nt,nt,nt,
Cn1c(-c2ccc(C=O)s2)nc2c3ccccc3c3ccccc3c21,34.4*,4.2,46.6*,-39.7,-13.6,50.0*,51.9*,63.0*,nt,-18.1,-72.1,NadD inh conf=11.4
N#Cc1c(Nc2cccc(F)c2)sc2c(O)cc(=O)[nH]c12,51.3*,6.2,34.5,44.2*,nt,5.0,28.7*,40.3*,nt,nt,nt,HNF4a DNA conf=52.2*
Cc1cccc(-c2noc(CNC(=O)c3ccoc3C)n2)c1,34.0*,0.0,20.1,50.2*,nt,-5.6,64.9*,73.9*,nt,nt,nt,HNF4a DNA conf=32.1*
CC1=NN(c2ccccc2)C(=O)/C1=C\C=C1/N(C)c2ccccc2C1(C)C,74.3*,9.2,80.3*,108.7*,nt,7.1,74.1*,84.1*,65.1*,1.2,71.1*,
CC(C)C[C@H]1CN([C@@H](Cc2ccccc2)CN2CCC[C@H]2CN2C(=O)C(=O)NC[C@@H]2Cc2ccc(O)cc2)C(=O)C(=O)N1CCc1ccccc1,nt,nt,-4.3,-0.9,nt,19.8,nt,nt,nt,nt,nt,
NC(=O)Nc1ccc2c(c1)OCCO2,-4.6,-4.6,0.4,1.8,-3.2,3.6,nt,nt,nt,nt,nt,
CC1CCN(c2ccc3c(c2)S(=O)(=O)c2ccccc2C3=O)CC1,65.2*,0.1,29.6,58.4*,nt,-2.2,79.7*,87.5*,nt,nt,nt,HNF4a DNA conf=71.5*
C[C@H](NC(=O)CCC1CCC(=O)N1)c1ccccc1 (some centres undefined),-0.6,0.0,-0.2,1.8,6.9,-5.4,nt,nt,nt,nt,nt,
Cn1c(O)c(/C=N/NC(=O)c2cc3ccccc3cc2O)c2ccccc21,121.5*,22.4*,39.6*,61.8,nt,31.5*,127.4*,124.7*,74.9*,0.8,44.7*,PP1 confirm=16.4*;PP5 counter=-2.8
CCN1CCc2c(sc(NC(=O)c3ccc4ccccc4c3)c2C(N)=O)C1,65.3*,2.3,30.9,38.1*,nt,-7.0,80.2*,89.0*,nt,nt,nt,HNF4a DNA conf=65.1*
CCC(=O)N1CCCC(C)(C(=O)Nc2ccc(C)c(C)c2)C1 (centres undefined),nt,nt,-0.6,0.1,3.3,-2.1,nt,nt,nt,nt,nt,
O=C(NNC(=O)C1CC=CCC1)c1ccccc1O (centres undefined),-0.2,-1.6,-2.4,2.1,-0.1,1.7,nt,nt,nt,nt,nt,
C[C@H](NS(=O)(=O)c1ccccc1F)C(=O)OCC(=O)Nc1ccc2c(c1)OCCO2,nt,nt,-0.7,0.5,-9.2,-2.2,nt,nt,nt,nt,nt,
O=C(c1ccc2oc(CCCc3ccccc3)nc2c1)N1CCCC1,-0.8,-8.4,-0.6,-1.6,1.0,-0.5,nt,nt,nt,nt,nt,
CC(C)(C)c1ccc(OCCC(=O)NCC(c2cccs2)N2CCOCC2)cc1 (centres undefined),4.9,-2.0,-1.9,2.4,-1.0,-7.0,nt,nt,nt,nt,nt,
Cc1sc(NC(=O)c2sc3nc4c(C)cccc4cc3c2N)c(C#N)c1C,25.4*,16.8*,21.8,20.8,32.4,61.7*,29.7*,43.3*,nt,nt,nt,NadD inh conf=7.2
COc1ccc2nc(N3C(=O)/C(=C/c4ccccc4)NC3=S)sc2c1,111.3*,1.6,94.7*,108.5,nt,44.0*,115.1*,118.8*,91.7*,-12.2,73.6*,NadD inh conf=6.0
COc1ccc(OC)c(NC(=O)C(=O)N/N=C/c2ccccc2[N+](=O)[O-])c1,-2.8,-2.4,-4.3,4.6,-8.1,3.8,nt,nt,nt,nt,nt,

# Screens: PubChem, several laboratories
